# Rows were chosen to be rich in hits. Some 4.6% of all compounds tested hit in one or more screens of this group.
# OX1R antag-1 – antagonists of human orexin 1 receptor | O43613 | inhibition, % at 5 µM | AID 434989 | CHO/OX1R cells, Fluo-8 calcium fluorescence, orexin A | hit rate 0.43% among 330,000;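 active means inhibition above its plate's threshold, mean inhibition of all tested compounds on the plate plus 3 SD, cut at about 37% in these data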;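 further: 0% = orexin A challenge wells and 100% = SB-334867-A antagonist wells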
# Target sequence (O43613 whole entry, looked up): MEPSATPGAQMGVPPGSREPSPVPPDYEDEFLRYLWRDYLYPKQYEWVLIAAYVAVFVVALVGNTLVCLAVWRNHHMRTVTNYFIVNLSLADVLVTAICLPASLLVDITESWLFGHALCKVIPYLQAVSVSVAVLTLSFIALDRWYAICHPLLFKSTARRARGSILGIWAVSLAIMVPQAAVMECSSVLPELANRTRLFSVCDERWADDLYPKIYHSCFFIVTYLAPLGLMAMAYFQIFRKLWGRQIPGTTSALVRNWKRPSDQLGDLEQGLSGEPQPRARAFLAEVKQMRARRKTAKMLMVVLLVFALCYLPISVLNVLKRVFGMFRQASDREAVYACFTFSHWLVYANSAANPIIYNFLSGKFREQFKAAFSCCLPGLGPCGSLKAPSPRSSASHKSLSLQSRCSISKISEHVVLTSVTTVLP
# TAAR1 antag – antagonists of human TAAR1; Q96RJ0; CHO RD-HGA16 TAAR1, Fluo-8 calcium fluorescence, antagonist; inhibition, % at 3 µM; hit rate 1.5% among 360,000;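 active means inhibition above a per-plate cutoff, the mean inhibition of test compounds on that plate plus 3 SD, cut at about 49% in these data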;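 further: 0% = DMSO plus EC80 beta-PEA response and 100% = DMSO alone without agonist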
#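 System: RD-HGA16 CHO cells with stable hTAAR1 and Gα16 | Probe or stimulus: EC80 β-phenethylamine stimulus | Dosing: 3 µM, single point | Times: Dye loading 75 min at 37 °C, then 30 min room temperature | Measured by: Fluo-8 calcium-sensitive fluorescence | Read-out basis: % inhibition of agonist calcium response | Replicates: n of 1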
# OX1R antag-2 – antagonists of human orexin 1 receptor (OX1R). O43613. OX1R-expressing cells, FRET antagonist read-out. inhibition, % at 6.6 µM. hit rate 1.8% among 330,000; in the data active means inhibition mostly above about 38%, no sharp cut-off; inactive means mostly below about 40%;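 further: 0% = agonist challenge alone and 100% = reference antagonist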
# TAAR1 agonist – human TAAR1 agonism | hit rate 0.99% among 360,000 | AID 624467 | CHO RD-HGA16 TAAR1, Fluo-8 calcium fluorescence; vehicle wells 0%, saturating PEA agonist 100% | Q96RJ0 | activation, % at 3 µM;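 active means activation above the mean activation of all test compounds in the run plus 3 SD, cut at about 38% in these data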
#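 Repeats: no replicates (n 1) | Material: CHO-derived RD-HGA16 cells with stable Gα16 and human TAAR1 | Technique: Kinetic Fluo-8 calcium fluorescence | Schedule: 17-24 h seeding, 75 min 37 °C dye, 30 min RT | Evaluation: % activation from peak over basal fluorescence ratio, DMSO-to-PEA scaled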
# GPR7 antagonist – human neuropeptides B/W receptor 1 antagonism; hit rate 1.1% among 290,000; GPR7-expressing cells, fluorescence antagonist assay; inhibition, % at 4.4 µM; P48145; AID 1861; in the data active means inhibition above about 16%, passing the limit was not always enough;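 further: cells stimulated with the agonist NPW; 0% = agonist with vehicle and 100% = vehicle without agonist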
# Target sequence (P48145 whole entry, looked up): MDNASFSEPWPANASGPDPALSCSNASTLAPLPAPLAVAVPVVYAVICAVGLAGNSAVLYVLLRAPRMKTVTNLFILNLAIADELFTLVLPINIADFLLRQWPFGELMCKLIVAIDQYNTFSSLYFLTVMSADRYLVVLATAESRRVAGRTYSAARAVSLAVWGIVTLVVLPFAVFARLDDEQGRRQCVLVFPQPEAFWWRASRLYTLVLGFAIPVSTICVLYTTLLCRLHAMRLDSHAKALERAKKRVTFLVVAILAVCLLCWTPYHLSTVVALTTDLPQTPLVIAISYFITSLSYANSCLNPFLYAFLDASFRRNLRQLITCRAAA
# CHO parental Ca – counter-screen: ATP calcium response change in parental CHO cells; parental CHO-K1, ATP-induced calcium, Fluo-8 fluorescence; AID 463079; inhibition, % at 5.6 µM; hit rate 0.63% among 330,000;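 active means inhibition above that plate's mean sample inhibition plus 3 SD, cut at about 26% in these data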;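 further: 0% = ATP-challenged DMSO wells and 100% = DMSO wells without ATP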
#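 Material – parental CHO cells · Reagent – ATP stimulus · Compound – single nominal dose of 5.6 µM per compound · Detection – Fluo-8 fluorescence · Read-out basis – percent inhibition of calcium signal · Controls – ATP-challenged DMSO wells low, unchallenged DMSO wells high · Repeats – no replicates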
# An asterisk follows results filed as active; x = no result shown.
SMILES,OX1R antag-1,TAAR1 antag,OX1R antag-2,TAAR1 agonist,GPR7 antagonist,CHO parental Ca
CN(C)CCCNc1ncnc2scc(-c3ccccc3)c12,-14.9,-3.8,11.4,-0.6,22.3,7.5
Cc1cc(N2C3CCC2CC(O)(c2ccc(F)cc2)C3)nc(-c2ccccc2)n1 (stereo unspecified),-9.2,9.5,2.9,5.1,-0.2,-3.1
CN1/C(=C/C(=O)COC(=O)CN2C(=O)C3CC=CCC3C2=O)C(C)(C)c2ccccc21 (stereo unspecified),x,20.1,x,2.0,x,x
O=S(=O)(NCc1ccc2c(c1)OCO2)c1ccc2oc3ccccc3c2c1,-7.6,9.1,52.3*,12.8,-4.2,-3.9
O=C(NN=Cc1cc(Cl)ccc1[N+](=O)[O-])c1cccc2ccccc12,x,11.2,x,-1.4,x,x
O=c1ccc(-c2ccccc2)nn1Cc1ccccc1F,x,2.0,x,6.5,7.7,x
CCCC(=O)N1CCN(c2ccc(NC(=O)c3cc4ccccc4o3)cc2Cl)CC1,59.7*,84.4*,90.9*,18.3,-14.8,61.3*
Cc1ccc(S(=O)(=O)CCC(=O)OCC(=O)NC(N)=O)cc1,3.9,-20.0,10.9,1.1,-9.9,-6.8
COc1ccc(S(=O)(=O)Cc2ccc(C(=O)N3CCN(c4cccc(C)c4C)CC3)o2)cc1,7.5,33.2,11.3,-0.5,-0.8,48.5*
COC(=O)c1ccccc1NC(=O)CCCn1nc([N+](=O)[O-])c(Br)c1C,3.7,-4.8,75.0*,-0.9,-1.7,-16.7
COc1ccccc1CNC(=O)Nc1nc(C(N)Cc2ccc(Cl)cc2)cs1 (stereo unspecified),x,50.7*,x,44.7*,x,x
COc1cc(OC)cc(-c2nnc(SCc3c(F)cccc3Cl)o2)c1,-18.4,29.6,33.3,2.4,11.4,37.6*
CCc1nnc(NC(=O)CSc2nnc(Cc3cc(=O)[nH]c(=O)[nH]3)n2-c2ccc(OC)cc2)s1,-10.8,-5.8,16.3,0.6,11.3,11.7
Cc1ccccc1Cn1c(C)nc2ccccc21,13.2,13.5,63.7,3.2,7.6,41.3*
COCCCNCCOCCOc1ccc(Cl)cc1C(C)(C)C,-7.0,9.6,3.8,15.6,35.2*,-7.3
O=C(CSC1=Nc2ccccc2C2=NC(CC(=O)NCc3ccco3)C(=O)N12)NCC1CCCO1 (stereo unspecified),-17.1,12.9,18.2,0.3,-3.9,-3.6
O=C(O)CC1(CC(=O)Nc2cc(C(F)(F)F)cc(C(F)(F)F)c2)CCCCC1,2.0,-30.1,41.9*,2.4,-4.1,-2.0
CCn1cc(C(=O)NP(=O)(Nc2ccc(C)cc2)Nc2ccc(C)cc2)c2ccccc21,-19.6,-6.3,9.8,0.1,7.2,5.5
Cc1ccc2c(c1)-c1c(cnn1CC(=O)N(Cc1ccco1)C1CCCCC1)CO2,-13.2,8.3,52.2*,-1.0,-3.5,-12.3
CC(C)c1c(C(=O)N/N=C/C=C/c2ccccc2)nnn1-c1nonc1N,-14.8,34.5,-0.9,41.8*,5.9,-8.3
COc1ccc(-c2cn[nH]c2-c2ccc(OCc3ccccc3)cc2O)cc1,15.6,9.8,8.5,-1.2,-15.9,54.3*
COc1ccc(CN(C)C(=O)C(Cc2ccccc2)NC(=O)c2ccccc2)cc1F (stereo unspecified),x,73.3*,x,14.4,x,x
COc1ccccc1CCNC(=O)c1cc(-c2ccccn2)nc2ccccc12,x,52.0*,x,8.2,x,x
NC(c1csc(Nc2nncc3ccccc23)n1)c1ccccc1Cl (stereo unspecified),x,39.9,x,50.5*,x,x
CCc1nnc(N/N=C/c2c(C)[nH]c3ccccc23)n1N,3.2,-10.4,67.8*,0.5,-9.7,12.1
SMILES,OX1R antag-1,TAAR1 antag,OX1R antag-2,TAAR1 agonist,GPR7 antagonist,CHO parental Ca
Cc1[nH]c2ccccc2c1/C=N/NC(N)=S,-1.1,-11.3,-1.3,3.9,-4.7,-3.5
O=C(Nc1nc(-c2cccs2)cs1)c1ccc(Cl)cc1,-20.5,-28.3,50.4,4.0,-11.9,-31.3
COc1cc(/C=N\NC(=O)c2ccc(Cn3nc([N+](=O)[O-])c(Cl)c3C)o2)ccc1O,-0.9,49.5*,16.7,11.7,15.9,-0.8
CN(C(=O)COC(=O)c1cc2ccccc2oc1=O)C1CCCCC1,-20.3,12.0,27.5*,1.3,x,-9.5
CCOc1cc(S(=O)(=O)Nc2ccc(CC)cc2)ccc1Cl,-2.9,14.3,12.3,-0.4,-11.8,41.9*
Cn1c(/C=C/c2ccccc2[N+](=O)[O-])nc2ccccc2c1=O,x,10.0,x,4.7,-19.8,x
CC(=O)N1CCN(c2ccccc2NC(=O)COc2ccc(Cl)cc2Cl)CC1,-23.0,39.6,36.7,29.7,18.5*,-8.0
Cc1nc([N+](=O)[O-])cn1-c1nc2ccccn2c1[N+](=O)[O-],-11.3,-4.5,54.5*,1.9,-2.7,-2.9
O=C(NCc1ccc(C(F)(F)F)cc1)c1ccc2c(c1)S(=O)(=O)c1ccccc1C2=O,-18.1,-0.4,19.6,13.2,x,-1.2
C[C@H](NC(=O)c1ccccc1Cl)C(=O)OCCOc1ccc(Cl)cc1,-13.5,-27.0,6.5,-2.4,-15.4,-20.1
N#Cc1ccccc1Sc1ccccc1C(=O)Nc1ccc(Br)cc1,-0.1,31.2,27.9,3.4,-2.1,17.3
Cc1cccn2c(=O)c3cc(C(=O)NCCN4CCOCC4)c(=N)n(Cc4ccc(F)cc4)c3nc12,-15.8,-10.0,40.4*,-1.5,-8.6,-16.6
O=C(O)COc1c(-c2ccco2)oc2ccccc2c1=O,-3.3,2.9,13.8,0.2,-10.6,-9.4
Cc1cccn2c(=O)c3cc(C(=O)NCC4CCCO4)c(=N)n(CC4CCCO4)c3nc12 (stereo unspecified),-21.0,-10.4,62.5*,-2.7,-4.3,-15.7
O=C(Cn1ncn2c(cc3sccc32)c1=O)NC1CCCC1,-17.7,-12.7,8.6,2.9,1.6,-5.1
COc1ccccc1Nc1ccc([N+](=O)[O-])cc1N,-26.2,11.4,16.2,6.9,-3.3,-9.8
CCCCn1c(=O)[nH]c(=O)c2c1ncn2Cc1ccco1,-15.6,x,19.0,x,-14.4,-9.5
O=C(Nc1ccccc1)OCCNC(=O)c1cccc(Br)c1,-13.4,-1.9,6.5,5.6,7.4,6.1
Cc1ccccc1C(=O)Nc1ccc(-c2nc3ccc(C(=O)c4ccccc4)cc3[nH]2)cc1,-5.8,102.7*,51.3,16.8,-0.5,17.9
N#Cc1c(Cl)nsc1NC(=O)c1ccccc1,-4.6,-1.7,61.2*,16.3,2.8,7.0
CSc1ccc(C#N)cc1NC(=O)c1ccccc1C,-30.7,5.4,28.9,-0.8,-5.6,-10.5
C/C(=N\NC(=O)c1cc2ccccc2cc1O)c1ccccn1,0.9,-1.9,3.9,4.8,-5.8,17.0

# From PubChem
